Measured values collected from several papers.
Medium: plasma

| SMILES | system | setting | quantity | result |
| --- | --- | --- | --- | --- |
| C=CC(=O)NC1CCN(c2ncc3ncnc(Nc4ccc(Oc5ccc6c(c5)ncn6C)c(C)c4)c3n2)CC1 | male human | intravenous, 100 µg, single dose, healthy volunteers | AUC(0-inf) | 0.00269 µM·h |
| OC[C@H]1O[C@@H](c2cc(Cc3ccc(C4CC4)cc3)c(Cl)c3c2CCO3)[C@H](O)[C@@H](O)[C@@H]1O | human | oral, 0.3 mg, single dose, fed | AUC(0-inf) | 31 ng·h/mL |
| CC(C)n1c(C2CCNCC2)nc2c([N+](=O)[O-])c(Br)c(Br)cc21 | human | oral, 75 mg, patients | AUC(0-t) | 288 ng·h/mL |
| CC(C)c1nc(N(C)S(C)(=O)=O)nc(-c2ccc(F)cc2)c1/C=C/[C@@H](O)C[C@@H](O)CC(=O)O | human | oral, 10 mg, single dose, healthy volunteers | AUC(0-inf) | 36.7 ng·h/mL |
| CC(=O)N(C)[C@H]1CCN(C(=O)c2cnc3c(c2)C[C@](C)(c2ccc(F)cc2)N3)C1 | male human | oral, 30 mg, multiple doses, once daily | AUC(0-inf) | 3.99 µM·h |
| O=C(COc1ccc(Cl)cc1)NC12CC(c3nnc([C@H]4C[C@@H](OC(F)(F)F)C4)o3)(C1)C2 | human | oral, 45 mg, multiple doses, once daily, steady state, healthy volunteers | AUC | 36.5 µM·h |
| COc1ccc2c(c1)CN(C(=O)CCN1CCC(Cc3ccccc3)CC1)CC[S@@+]2[O-] | male human | intravenous, 0.6 mg/kg, healthy volunteers | AUC(0-inf) | 3240 ng·h/mL |
| COc1ccc(F)cc1C(=O)NCc1ccc(-c2nn([C@@H](C)C(F)(F)F)c(N)c2C(N)=O)cc1 | human | oral, 200 mg, single dose, fasted, healthy volunteers | AUC(0-inf) | 85100 ng·h/mL |
| N#Cc1cccc(-c2ccc3ncc(-c4cc(F)cc(F)c4)c(N4CCC(N)CC4)c3c2)c1O | male human | oral, 20 mg, single dose | AUC | 2360 ng·h/mL |
| COc1ccc(-c2c(Nc3ccccn3)[nH]c3c(C4=CCCCC4)c(-c4ccccc4)nn3c2=O)cc1 | human | oral, 150 mg once daily, multiple doses, steady state, patients | AUC(0-t) | 93600 ng·h/mL |
| CC(C)c1nc(N(C)S(C)(=O)=O)nc(-c2ccc(F)cc2)c1/C=C/[C@@H](O)C[C@@H](O)CC(=O)O | human | oral, 10 mg | AUC | 60.3 ng·h/mL |
